These results are taken from ChEMBL document CHEMBL4257516, “Synthesis and cellular penetration properties of new phosphonium based cationic amphiphilic peptides” (Medchemcomm, 2018).

The source made the active and inactive calls. No cut-off for these calls is given here. Residues, ends and D or L forms follow the SMILES beside them. *: point of attachment. BODIPY(FL) = CC1=CC(C)=[N+]2C1=Cc1ccc(CCC(=O)*)n1[B-]2(F)F; Propyl(3-PMe3+) = C[P+](C)(C)CCC*; CH2CH2P(+)Me3 = C[P+](C)(C)CC*

Data set [1] in a line: Drug uptake in membrane containing structure of human MCF7 cells at 20 uM after 3 hrs by DAPI/rhodamine phalloidin staining-based fluorescence microscopic method. The data set is classed as ADME, cell membranes. The conditions noted are these: mcf7, 3 h. The method, boiled down:
(§1)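 MCF7 cells incubated with 20 μM BODIPY-Fl-labelled peptides (label coupled at the N-terminus) using a slightly modified literature protocol. Nuclei counterstained with DAPI and actin cytoskeleton with rhodamine phalloidin. Imaged by fluorescence microscopy; green, blue and red channels merged to localise peptide. Free BODIPY ligand served as control for green signal.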

Data set [2] is described as follows: Drug uptake in cytoplasm of human MCF7 cells at 20 uM after 3 hrs by DAPI/rhodamine phalloidin staining-based fluorescence microscopic method. To be noted: mcf7, 3 h. The data set is classed as ADME, subcellular. Put shortly:
(§2)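 Peptides labelled at the N-terminus with BODIPY-Fl; MCF7 cells incubated with 20 μM labelled peptide by a modified literature protocol. Imaged by fluorescence microscopy with DAPI for nuclei and rhodamine phalloidin for cytoskeleton. Green, blue and red images were merged to localise the peptide. Free BODIPY ligand served as a control for green signal.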

Data set [3] is described as follows: Drug uptake in nucleus of human MCF7 cells at 20 uM after 3 hrs by DAPI/rhodamine phalloidin staining-based fluorescence microscopic method. It is filed as ADME, subcellular. To be noted: mcf7, 3 h. Put shortly:
as §2

Another data set concerns MCF7. Nature of the data set: Binding affinity to actin in human MCF7 cells at 20 uM after 3 hrs by DAPI/rhodamine phalloidin staining-based fluorescence microscopic method. It is filed as cell-based. The method, boiled down:
as §1

Data set [4] can be described thus: Drug uptake in golgi apparatus of human MCF7 cells at 20 uM after 3 hrs by DAPI/rhodamine phalloidin staining-based fluorescence microscopic method. The data set is classed as ADME, subcellular. To be noted: mcf7, 3 h. The method, boiled down: as §2
Data set [5] in a line: Cytotoxicity against HEK293 cells assessed as cell viability at 256 uM after 24 hrs by Alamar blue assay relative to control. It is filed as cell-based. To be noted: human, read-out: Activity. Put shortly:
(§3)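 HEK 293 cells exposed to peptides (TFA salts, C-terminal amide, free N-terminus) at 256 and 512 μM; viability as percent, run in triplicate, reported as mean ± SEM.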

Data set [6] can be described thus: Hemolytic activity in horse erythrocytes at 512 uM after 1 hr relative to control. It is filed as ADME, cell-based, Equus caballus, Erythrocyte. The conditions noted are these: read-out: Activity. The method, boiled down:
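Horse erythrocytes exposed to peptides (TFA salts, C-terminal amide, free N-terminus) at 512 μM; haemolysis as percent, triplicate determinations, reported as mean ± SEM.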

A short description of data set [7]: Cytotoxicity against HEK293 cells assessed as cell viability at 512 uM after 24 hrs by Alamar blue assay relative to control. The data set is classed as cell-based. To be noted: human, read-out: Activity. Put shortly: as §3
For another data set, the system named is Escherichia coli. Kind of data set: Antibacterial activity against extended-spectrum beta-lactamases producing Escherichia coli clinical strain 64771 after overnight incubation by microbroth dilution assay. It is filed as functional.

On to `CC[C@H](C)[C@H](NC(=O)[C@H](Cc1c[nH]c2ccccc12)NC(=O)[C@H](CSCC[P+](C)(C)C)NC(=O)[C@H](Cc1c[nH]c2ccccc12)NC(=O)[C@H](Cc1c[nH]c2ccccc12)NC(=O)[C@H](CSCC[P+](C)(C)C)NC(=O)[C@H](CSCC[P+](C)(C)C)NC(=O)CCc1ccc2n1[B-](F)(F)[N+]1=C(C)C=C(C)C1=C2)C(=O)N[C@@H](CSCC[P+](C)(C)C)C(=O)N[C@@H](Cc1c[nH]c2ccccc12)C(N)=O.O=C([O-])C(F)(F)F.O=C([O-])C(F)(F)F.O=C([O-])C(F)(F)F.O=C([O-])C(F)(F)F` ({BODIPY(FL)}-C(CH2CH2P(+)Me3)C(CH2CH2P(+)Me3)WWC(CH2CH2P(+)Me3)WIC(CH2CH2P(+)Me3)W-NH2), for which, in [1], the Drug uptake result is listed as “Active”.
Turning to `CC[C@H](C)[C@H](NC(=O)[C@H](Cc1c[nH]c2ccccc12)NC(=O)[C@H](CSCC[P+](C)(C)C)NC(=O)[C@H](Cc1c[nH]c2ccccc12)NC(=O)[C@H](Cc1c[nH]c2ccccc12)NC(=O)[C@H](CSCCC[P+](C)(C)C)NC(=O)[C@H](CSCC[P+](C)(C)C)NC(=O)CCc1ccc2n1[B-](F)(F)[N+]1=C(C)C=C(C)C1=C2)C(=O)N[C@@H](CSCCC[P+](C)(C)C)C(=O)N[C@@H](Cc1c[nH]c2ccccc12)C(N)=O.O=C([O-])C(F)(F)F.O=C([O-])C(F)(F)F.O=C([O-])C(F)(F)F.O=C([O-])C(F)(F)F` ({BODIPY(FL)}-C(CH2CH2P(+)Me3)C(Propyl(3-PMe3+))WWC(CH2CH2P(+)Me3)WIC(Propyl(3-PMe3+))W-NH2), the Drug uptake entry in [2] is given as “Active”; in [3], “Not Active”. In addition, in the data set with MCF7, the outcome was Active.
Take `CC1=CC(C)=[N+]2C1=Cc1ccc(CCC(=O)N[C@@H](CSCC[P+](C)(C)C)C(=O)N[C@@H](Cc3ccccc3)C(=O)N[C@@H](Cc3ccccc3)C(=O)N[C@@H](CSCC[P+](C)(C)C)C(=O)N[C@@H](Cc3ccccc3)C(=O)N[C@@H](Cc3ccccc3)C(=O)N[C@@H](CSCC[P+](C)(C)C)C(=O)N[C@@H](Cc3ccccc3)C(=O)N[C@@H](Cc3ccccc3)C(=O)N[C@@H](CSCC[P+](C)(C)C)C(N)=O)n1[B-]2(F)F.O=C([O-])C(F)(F)F.O=C([O-])C(F)(F)F.O=C([O-])C(F)(F)F.O=C([O-])C(F)(F)F` ({BODIPY(FL)}-C(CH2CH2P(+)Me3)FFC(CH2CH2P(+)Me3)FFC(CH2CH2P(+)Me3)FFC(CH2CH2P(+)Me3)-NH2): the Drug uptake entry in data set [3] and in [4] was “Active” throughout.
In the case of `CC[C@H](C)[C@H](NC(=O)[C@H](Cc1c[nH]c2ccccc12)NC(=O)[C@H](CSCCC[P+](C)(C)C)NC(=O)[C@H](Cc1c[nH]c2ccccc12)NC(=O)[C@H](Cc1c[nH]c2ccccc12)NC(=O)[C@H](CSCCC[P+](C)(C)C)NC(=O)[C@H](CSCCC[P+](C)(C)C)NC(=O)CCC1=[N+]2C(=Cc3c(C)cc(C)n3[B-]2(F)F)C=C1)C(=O)N[C@@H](CSCCC[P+](C)(C)C)C(=O)N[C@@H](Cc1c[nH]c2ccccc12)C(N)=O.O=C([O-])C(F)(F)F.O=C([O-])C(F)(F)F.O=C([O-])C(F)(F)F.O=C([O-])C(F)(F)F` ({BODIPY(FL)}-C(Propyl(3-PMe3+))C(Propyl(3-PMe3+))WWC(Propyl(3-PMe3+))WIC(Propyl(3-PMe3+))W-NH2), the Drug uptake result in [2] was “Active”; in [3] it was “Not Active”. In addition, in the data set with MCF7, the result was Active.
Turning to `CC1=CC(C)=[N+]2C1=Cc1ccc(CCC(=O)N[C@@H](CSCCC[P+](C)(C)C)C(=O)N[C@@H](Cc3ccccc3)C(=O)N[C@@H](Cc3ccccc3)C(=O)N[C@@H](CSCCC[P+](C)(C)C)C(=O)N[C@@H](Cc3ccccc3)C(=O)N[C@@H](Cc3ccccc3)C(=O)N[C@@H](CSCCC[P+](C)(C)C)C(=O)N[C@@H](Cc3ccccc3)C(=O)N[C@@H](Cc3ccccc3)C(=O)N[C@@H](CSCCC[P+](C)(C)C)C(N)=O)n1[B-]2(F)F.O=C([O-])C(F)(F)F.O=C([O-])C(F)(F)F.O=C([O-])C(F)(F)F.O=C([O-])C(F)(F)F` ({BODIPY(FL)}-C(Propyl(3-PMe3+))FFC(Propyl(3-PMe3+))FFC(Propyl(3-PMe3+))FFC(Propyl(3-PMe3+))-NH2), the Drug uptake result in data set [3] is recorded as “Active”. For the same compound, the outcome in the data set with MCF7 was Active.
For H-KRWWKWIRW-NH2, the viability at 24 h, 256 µM in [5] stood at 2%. Besides, the hemolysis at 1 h, 512 µM in [6] stood at 14.3%. In addition, the viability at 24 h, 512 µM in data set [7] is 0%. The same compound came in with an MIC against Escherichia coli of 1.5 µM.
